# Compounds with a hit are over-represented: about 2.5% of the library has one in this group of screens.
# SENP1 FRET inh: inhibitors of human SENP1 SUMO protease catalytic domain; recombinant SENP1 catalytic domain, CyPet-SUMO1-YPet FRET cleavage; 360,000 tested, 0.21% active; AID 624204; inhibition, % at 10 µM;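 active means inhibition at least 30% at 10 µM, raw YFP signal under a set limit, fluorescence ratio 0.5 to 1.5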;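 further: 0% = enzyme with DMSO and 100% = no enzyme wells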
# Target sequence (Q9P0U3 419-644 limits assumed): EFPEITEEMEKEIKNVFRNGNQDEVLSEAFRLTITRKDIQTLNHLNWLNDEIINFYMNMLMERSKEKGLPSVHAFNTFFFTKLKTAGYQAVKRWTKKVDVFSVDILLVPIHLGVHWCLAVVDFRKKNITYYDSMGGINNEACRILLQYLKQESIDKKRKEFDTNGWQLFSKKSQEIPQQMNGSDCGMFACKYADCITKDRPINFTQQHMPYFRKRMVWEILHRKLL
#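 material = recombinant human SENP1 catalytic domain, His6-tagged | quantity = 20 pM enzyme | reagent = 25 nM SUMO1 FRET substrate | compound dosing = 10 µM single point, 0.5% DMSO | timing = 50 min enzyme reaction, room temperature, light-protected | detection = FRET, CFP and YFP emission | control set = no-enzyme low, enzyme-DMSO high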
# SENP8 block-1: inhibitors of human SENP8 protease; Q96LD8; purified SENP8, Z-RLRGG-aminoluciferin cleavage, luminescence; inhibition, % at 10 µM; 330,000 tested, 1.2% active; AID 2540; in the data active means inhibition above about 50%
# SENP6 block: inhibitors of human SENP6 protease; Q9GZR1; Recombinant SENP6 catalytic domain, aminoluciferin luminescence; inhibition, % at 10 µM; 330,000 tested, 1.8% active;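 active means inhibition above about 50% at the single tested dose, limit read from the data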;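 further: plate controls were DMSO wells with enzyme for no effect and DMSO wells lacking enzyme for full effect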
# SENP7 inh: blocks the human protease SENP7; inhibition, % at 5 µM; AID 434973; recombinant SENP7, Z-RLRGG-aminoluciferin luminescence, 40 min; 330,000 tested, 1.5% active;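 active means inhibition above about 50% at the single test dose, limit read from the data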;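 further: plate controls were DMSO with enzyme for no effect and no enzyme buffer wells for full effect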
# Target sequence (Q9BQF6 706-1050 limits assumed): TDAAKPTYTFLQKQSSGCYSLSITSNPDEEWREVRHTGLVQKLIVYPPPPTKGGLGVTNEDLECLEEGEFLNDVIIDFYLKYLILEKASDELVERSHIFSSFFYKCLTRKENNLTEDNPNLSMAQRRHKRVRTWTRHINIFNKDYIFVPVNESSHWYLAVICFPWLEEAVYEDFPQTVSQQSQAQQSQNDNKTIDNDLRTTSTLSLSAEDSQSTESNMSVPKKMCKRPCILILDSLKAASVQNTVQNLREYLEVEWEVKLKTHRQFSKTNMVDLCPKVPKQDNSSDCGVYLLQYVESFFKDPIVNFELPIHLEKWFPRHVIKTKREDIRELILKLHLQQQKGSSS
# SENP8 block-2: inhibitors of human SENP8 protease. recombinant SENP8, Nedd8 substrate fluorescence. 360,000 tested, 0.64% active. inhibition, % at 20 µM. AID 602440; in the data active means inhibition mostly above about 40%, no sharp cut-off; inactive means mostly below about 27%
# SENP1 inh conf: confirmation of human SENP1 SUMO protease inhibitors; AID 651678; 520 tested, 34% active; shares compounds with SENP1 FRET inh; inhibition, % at 10 µM; recombinant SENP1, CyPet-SUMO1-YPet FRET cleavage; in the data active means inhibition mostly above about 35%, no sharp cut-off; inactive means mostly below about 32%;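 further: 0% = enzyme with DMSO and 100% = no enzyme control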
# SENP1 kin conf: confirmation of human SENP1 SUMO protease inhibitors, kinetic | inhibition, % at 10 µM | AID 651690 | 520 tested, 26% active | recombinant SENP1, CyPet-SUMO1-YPet FRET kinetic cleavage | shares compounds with SENP1 FRET inh; in the data active means inhibition mostly above about 32%, no sharp cut-off; inactive means mostly below about 29%;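 further: 0% = DMSO with enzyme and 100% = no enzyme substrate only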
# Active calls of the source: *; . = no result shown.
SMILES,SENP1 FRET inh,SENP8 block-1,SENP6 block,SENP7 inh,SENP8 block-2,SENP1 inh conf,SENP1 kin conf
CCN(CC)CCNc1ccc(CO)c2oc3cc(Cl)ccc3c(=O)c12,48*,.,.,.,35,55*,35*
O=C1c2cccc3cc([N+](=O)[O-])cc(c23)C(=O)N1c1ccccc1O,40*,0,1,-3,18,18,10
C=C(C)CNC(=S)Nc1cccc2cnccc12,0,-6,-5,-3,-11,.,.
Cc1ccc2c(C)c(C(=O)N3CCN(C4CCS(=O)(=O)C4)CC3)oc2c1C (centres undefined),1,-10,-8,-1,6,.,.
COc1cccc(CNC(=O)Cc2ccc(-c3ccccc3)cc2)c1,55*,8,18,1,-27,18,20
Cc1ccccc1S(=O)(=O)Cc1ccc(C(=O)N2CCN(c3ccccc3F)CC2)o1,4,1,9,-3,0,.,.
O=C(Nc1nccs1)c1cc2cc(Cl)ccc2oc1=O,45*,21,-13,3,13,96*,83*
CCOC(=O)c1c(C)nsc1NC(=O)C1(C)CCN1C(=O)CC (centres undefined),0,.,.,.,12,.,.
CSc1nnc(C(C)(C)C)c(=O)n1/N=C/c1c(O)ccc2ccccc12,33*,-5,-4,1,17,-7,3
COc1ccc(-c2cnn(-c3ccccc3)c2N)cc1OC,1,-12,-14,-4,28,.,.
COCC(=O)Nc1sc2c(c1C(=O)OC)CCCC2,-1,2,-2,5,-10,.,.
Clc1ccc(-c2ccc(C=Nc3ccc(N4CCOCC4)cc3)o2)c(Cl)c1,32*,-4,-2,5,4,-2,3
CCN(CC)C(=O)Cn1cc(C(=O)C(=O)N2CC=C(c3ccccc3)CC2)c2ccccc21,65*,2,11,-2,1,63*,65*
CC1(C)CC(=O)C(N=Nc2ccc(-c3ccccc3)cc2)=C(O)C1,63*,-4,-3,18,28,17,5
Cc1cccc(-n2c(SCc3cc(=O)n4ccsc4n3)nc3ccccc32)c1,31*,-2,-6,-3,-71,40*,28
Cc1nc2ccc(NS(=O)(=O)c3c(F)cc(F)cc3Br)cc2s1,44*,8,3,-7,1,18,17
COc1ccccc1Cc1c(-c2cccc(Br)c2)nc2ccc(Cl)cn12,33*,.,.,.,-123,6,-2
Cc1cc(C(O)c2ncc(-c3ccc(Oc4ccccc4)cc3)[nH]2)ccc1F (centres undefined),-1,.,.,.,23,.,.
COCCCNc1nc2c(c(=O)[nH]c(=O)n2C)n1CCCc1ccccc1,2,-2,-16,-9,14,.,.
O=S(=O)(NCc1ccccc1)c1ccc(NC(=S)NCc2ccco2)cc1,-27,12,17,-4,-307,.,.
N#Cc1ccc(-c2nc3ccc(Cl)cn3c2Cc2ccccc2C(F)(F)F)cc1,48*,.,.,.,-369,55*,45*
CCN(CC)S(=O)(=O)c1cc([N+](=O)[O-])ccc1N=Nc1c(O)[nH]c2ccccc12,46*,.,.,.,43*,4,3
O=C(Nc1cccc(S(=O)(=O)N2CCCCCC2)c1)c1ccc2ccccc2n1,-15,6,3,-5,-18,.,.
CCn1c(SCC(=O)NC2CC2)nnc1-c1ccc(OC)cc1,-1,10,-5,4,4,.,.
CCOC(=O)[C@]12CCC=C1N(Cc1cccc3ccccc13)C(=O)[C@H](CC(=O)NCc1ccc(OC)c(OC)c1)C2,-1,.,.,.,0,.,.
SMILES,SENP1 FRET inh,SENP8 block-1,SENP6 block,SENP7 inh,SENP8 block-2,SENP1 inh conf,SENP1 kin conf
CCCC[n+]1ccn(-c2nc3ccccc3nc2[N-]S(=O)(=O)c2ccccc2)c1,-124,-6,8,5,-295,.,.
O=C1C2C(c3ccccc3)C=CC(c3ccccc3)C2C(=O)N1c1ccccn1 (centres undefined),41*,-9,-22,0,12,54*,46*
COc1ccc(OCc2ccc(/C=N\NC(=O)c3sccc3C)o2)cc1,0,-15,22,32,-34,.,.
C#CCN1C=C(C(=O)OCC)C(C)N(Cc2ccccc2I)S1(=O)=O (centres undefined),1,.,.,6,10,.,.
O=C1C(Br)=C(c2ccccc2)C(c2ccccc2)=C1c1ccccc1,4,.,.,.,11,.,.
Nc1ccc2c(c1)C(=O)N(CCCC(=O)O)C2=O,74*,0,-1,3,14,56*,28
COc1ccccc1C1C2=C(N=c3s/c(=C/c4cccc(OCC(=O)O)c4)c(=O)n31)c1ccccc1CC2 (centres undefined),36*,.,.,.,-42,44*,21
COc1ccc(C2CC(c3cccs3)=NN2C(=O)CCCC(=O)O)cc1OC (centres undefined),-2,.,.,.,-62,.,.
COc1ccc(-c2nnc(C)c3nocc23)cc1,37*,-2,-3,-1,-4,23,21
Cn1ncc(N=Cc2ccccc2O)c1C(=O)Nc1ccccc1,37*,-4,-8,-7,9,18,28
Nc1c(-c2ccc(Cl)cc2)cnn1-c1cc(C(F)(F)F)cc(C(F)(F)F)c1,1,1,-9,1,-1,.,.
O=C1c2cc(S(=O)(=O)NCCO)ccc2-c2ccc(S(=O)(=O)NCCO)cc21,5,6,3,5,6,.,.
O=[N+]([O-])c1ccc2[nH]c(O)c(N=Nc3ccc(F)cc3)c2c1,56*,-20,-27,-9,36,10,5
CC(C)(C)CNc1cc(N2CCCC2)ccc1[N+](=O)[O-],3,-5,1,-1,26,.,.
COc1ccc(-c2ccc3c(c2)S(=O)(=O)c2cccc(C(=O)NCCOc4ccccc4Cl)c2C3=O)cc1OC,29*,-6,-5,-11,12,14,16
Cc1cccc(S(=O)(=O)NC(=O)C2(C)CCN2C(=O)c2c(C)noc2C)c1 (centres undefined),0,.,.,.,9,.,.
Brc1cc(Br)c2nc3c(cc2c1)CCC3,33*,-3,-17,-6,9,3,7
O=C(NN1C(=O)C2C(c3ccccc3)C=CC(c3ccccc3)C2C1=O)c1cccc(Br)c1 (centres undefined),40*,4,-10,2,4,11,12
CCn1c(=O)c2ccccc2n(Cc2ccccc2C)c1=O,3,-7,-3,-5,4,.,.
CC(C)(C)NC(=O)C1(C)CCC(=O)N1CCCn1ccnc1 (centres undefined),3,.,.,.,18,.,.
Cc1cc(O)ccc1N1C(=O)c2cccc3cc([N+](=O)[O-])cc(c23)C1=O,36*,0,7,5,8,13,6
CC1(C)CC(=O)C2=C(C1)Nc1ccccc1S2,46*,0,-1,1,13,29*,5
O=C(N/N=C/c1sc2ccccc2c1O)c1cccc2ccccc12,-5,.,.,.,-68,.,.
CCN1CCN(S(=O)(=O)c2ccc(OC)c(NC(=O)c3ccccc3F)c2)CC1,1,6,-8,-1,8,.,.
COc1ccc(S(=O)(=O)N2CCOCC2)cc1NC(=O)CSc1n[nH]c(C(C)C)n1,1,-8,-16,-5,3,.,.

# Assay outcomes as filed in PubChem BioAssay.
